The list is not random: actives were taken first. Their share in the collection is about 3.4%.
ANO1 block = mouse TMEM16A channel inhibition, primary screen; HEK293 TMEM16A/YFP iodide influx fluorescence, ionomycin; AID 588511; normalized B-score (activity score, 25-100; higher = stronger inhibition) at 10 µM; Q8BHY3; hit rate 1.2% among 310,000;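 active = ratio plate-corrected score three or more library SD toward inhibition, starting fluorescence score within five deviations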;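 also: score derived from kinetic fluorescence span divided by baseline fluorescence per well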
IMP-1 inhibitor = blocks Pseudomonas aeruginosa IMP-1 metallo-beta-lactamase; hit rate 0.45% among 290,000; inhibition, % at 5.6 µM; purified IMP-1, nitrocefin hydrolysis, epi-absorbance fluorescence;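 active = inhibition above the mean plus 3 SD of all compounds in the same screening run, cut at about 4.5% in these data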;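 also: 0% = IMP-1 with DMSO and 100% = DMSO wells lacking enzyme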
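Material – recombinant IMP-1 enzyme, purified · Amount – IMP-1 0.2 nM before substrate addition · Medium – HEPES buffer pH 7.1 with ZnSO4 and Brij 35 · Timing – 25 °C, 15 min preincubation, 25 min reaction · Measured by – plate fluorescence quenching by hydrolysis product, ex 480/em 530 nm · Read-out – percent enzyme inhibition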
CHT PAM = allosteric activators of human choline transporter CHT; Q9GZV3; CHT-expressing cells, membrane potential dye, choline EC20; active compounds read high; LV-AA mutant CHT in HEK293 cells; B-score at 10 µM; hit rate 0.49% among 310,000;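 active = initial fluorescence not abnormally high and integrated response B-score, plate-corrected, over 3 SD above library mean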
Target sequence (Q9GZV3 whole entry, looked up): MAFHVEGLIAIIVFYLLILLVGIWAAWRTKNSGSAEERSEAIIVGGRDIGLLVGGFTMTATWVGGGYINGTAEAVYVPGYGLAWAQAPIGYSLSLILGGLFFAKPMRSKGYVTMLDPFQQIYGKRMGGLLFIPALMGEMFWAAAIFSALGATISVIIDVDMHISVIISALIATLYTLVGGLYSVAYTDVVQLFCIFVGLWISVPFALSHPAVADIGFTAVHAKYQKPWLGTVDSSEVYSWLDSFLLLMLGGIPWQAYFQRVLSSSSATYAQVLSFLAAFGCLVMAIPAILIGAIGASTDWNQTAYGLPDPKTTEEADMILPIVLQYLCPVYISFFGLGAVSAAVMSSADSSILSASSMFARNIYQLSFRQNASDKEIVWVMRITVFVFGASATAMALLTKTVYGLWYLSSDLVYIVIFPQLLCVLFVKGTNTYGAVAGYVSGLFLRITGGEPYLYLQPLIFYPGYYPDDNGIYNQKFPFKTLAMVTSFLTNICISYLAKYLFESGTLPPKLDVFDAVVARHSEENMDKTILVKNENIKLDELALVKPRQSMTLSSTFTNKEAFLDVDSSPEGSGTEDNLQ
CHT inh = human CHT choline transport inhibition. B-score at 10 µM. hit rate 0.86% among 310,000. CHT-expressing cells, membrane potential dye, choline response; active compounds read low. AID 488975;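 active = B-score over 3 SD under the library average, and starting fluorescence ratio not unusually high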;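 also: choline stimulus applied at its EC90 after an EC20 pre-addition; B-score computed on integrated fluorescence ratio after choline addition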
VIM-2 inh = blocks Pseudomonas aeruginosa VIM-2 metallo-beta-lactamase | purified VIM-2, nitrocefin hydrolysis, epi-absorbance fluorescence | inhibition, % at 5.6 µM | hit rate 0.89% among 290,000;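 active = inhibition above the mean of all tested compounds plus 3 SD, cutoff set per screening run, cut at about 7.5% in these data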;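 also: red hydrolysis product quenches plate fluorescence so inhibitors raise well fluorescence; 0% = enzyme with DMSO and 100% = DMSO without enzyme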
TMEM16A act = activators or potentiators of mouse TMEM16A chloride channel. hit rate 0.3% among 340,000. B-score at 10 µM. AID 623877. HEK293 TMEM16A/YFP-H148Q/I152L, iodide quench fluorescence; active compounds read low;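 active = fluorescence-ratio B-score plate-corrected deviation score at least 3 library SD below zero, with starting fluorescence score within 5 deviations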;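 also: channel opened by trigger with iodide after compound preincubation; score built on the fluorescence ratio of max minus min over baseline; more negative score means more quench and so TMEM16A activation or potentiation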
TMEM16A reconf = TMEM16A (mouse) chloride channel inhibition, re-confirmation. hit rate 39% among 2,300. shares compounds with ANO1 block. inhibition, % at 10 µM. HEK293 TMEM16A/YFP-H148Q, iodide quench fluorescence; ionomycin added to raise cell calcium. AID 652189;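 active = mean duplicate percent inhibition, scaled so buffer wells are 0 and the reference blocker 100, over three buffer SD above buffer mean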
TMEM16A Ca cntr = alters calcium mobilization in TMEM16A HEK293 cells, counter-screen | shares compounds with ANO1 block | TMEM16A/YFP HEK293, Fluo4 calcium mobilization | calcium response (% of ionomycin), % at 10 µM | hit rate 2% among 2,300 | AID 652231;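 active = duplicate-averaged calcium signal over 20% of the ionomycin maximum, relative to buffer baseline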;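 also: each well's signal is peak minus trough fluorescence divided by its pre-addition baseline; 0% = buffer wells and 100% = ionomycin wells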
Parental YFP cnt = parental YFP-HEK293 iodide quench counter-screen activity. shares compounds with ANO1 block. ionomycin. YFP ratio F(max-min)/F0 at 10 µM. 2,300 tested, under 10 active;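 active = yellow fluorescent protein signal ratio exceeding the buffer control mean by over 5 SD of those controls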;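 also: ratio is mean of duplicate wells from kinetic YFP trace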
ClC-1 rat inh = blocks the rat ClC-1 voltage-dependent chloride channel; AID 652236; CHO ClC-1-YFP, iodide influx fluorescence quench; iodide control reads 0, buffer control 100; shares compounds with ANO1 block; ratio percent, % at 10 µM; 2,300 tested, under 10 active;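 active = duplicate-mean ratio percent above the mean of iodide-only control wells, which defines zero, plus 5 of their SD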;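 also: higher percent means stronger block of ClC-1 iodide influx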
Numbers without * were called inactive; i = inactive; . = no result given.

SMILES	ANO1 block	IMP-1 inhibitor	CHT PAM	CHT inh	VIM-2 inh	TMEM16A act	TMEM16A reconf	TMEM16A Ca cntr	Parental YFP cnt	ClC-1 rat inh
COc1ccccc1C(=O)NCCCN1CCCC1=O	25*	0	i	i	2	i	i	i	-1.1	-16
COc1ccc(S(=O)(=O)NCc2ccc(C(=O)N3CCN(Cc4ccccc4)CC3)cc2)cc1	i	2	i	i	-1	i	.	.	.	.
Cc1c(C(=O)Nc2ccc(Oc3ccccc3)cc2)sc2nc3n(c(=O)c12)CCC3	100*	0	i	i	-2	i	i	i	-1.2	-18
CC(C)CN(CC(C)C)CC(O)COc1ccccc1Br (configuration not stated)	i	-1	i	i	-3	i	.	.	.	.
Cc1ccc(C)c(N2C(=O)CC(Cc3ccc(Cl)cc3)C2=O)c1 (configuration not stated)	i	-1	i	i	-1	i	.	.	.	.
COc1cc2cc(CCCOC(=O)c3ccc(C#N)cc3)oc(=O)c2cc1OC	.	.	.	.	.	i	.	.	.	.
CCCn1c(O)c(CN2CCCCC2)c(C)c(C#N)c1=O	i	0	i	i	4	.	20%*	i	-1	-26
Cc1ccc(S(=O)(=O)N(CC(=O)c2ccccc2)C(=O)N2CCN(C)CC2)cc1	.	.	.	.	.	i	.	.	.	.
COCCN(Cc1ccccc1)C(=O)c1cccc(S(=O)(=O)N(C)c2c(C)n(C)n(-c3ccccc3)c2=O)c1	i	.	i	i	.	i	.	.	.	.
CCN1C(=O)/C(=C/C=C2/SCCN2C)SC1=S	i	0	i	i	1	i	24%*	i	-0.59	17
CC(C)(C)C1CCc2c(sc(NC(=O)C3CC=CCC3C(=O)O)c2C#N)C1 (configuration not stated)	100*	-4	i	i	-2	i	21%*	i	-1.1	-20
O=C(Oc1ccc(Cl)c2ccccc12)N1CCCCC1	25*	-4	i	i	-1	i	i	i	-0.88	-12
COc1ccc(Cl)cc1-c1n[nH]c(=S)n1C1CCCCC1	i	-4	i	i	-3	i	.	.	.	.
CCOC(=O)/C(C#N)=C1/CCCCCN1C	i	-6	i	i	-1	i	.	.	.	.
NC(=O)CSc1nnc(-c2ccc(O)cc2)n1Cc1ccco1	i	-1	i	i	-4	i	.	.	.	.
CC(C)c1ccc(NC2CCCN(C(=O)c3n[nH]c4c3CCC4)C2)cc1 (configuration not stated)	25*	-3	i	i	-6	i	20%*	i	-1.1	-16
O=C1C(Nc2ccccc2)=C(N2CCCCC2)C(=O)c2ccccc21	i	0	i	i	3	i	.	.	.	.
CC(c1ccccc1)C(CC(=O)O)C(=O)Nc1ccc(Cl)c(Cl)c1 (configuration not stated)	i	1	i	i	-1	i	.	.	.	.
O=S(=O)(c1ccccc1Cl)N1CCCC1c1nc(-c2ccccc2Cl)no1 (configuration not stated)	100*	0	i	i	2	i	18%*	i	-1.1	-14
O=C1CC(/C=C/c2ccncc2)=Nc2ccccc2N1	i	-1	i	i	1	i	.	.	.	.
CCCC1CC(C)(c2csc(Nc3ccc(OCC)cc3)n2)OC1=O (configuration not stated)	100*	1	i	i	-1	i	31%*	i	-0.95	-20
N=c1oc2ccc(Br)cc2cc1C(=O)NCc1ccc(F)cc1	i	-1	i	i	1	i	.	.	.	.
CCOc1ccc(C(=O)Nc2ccc(N3CCN(C(=O)c4ccco4)CC3)cc2)cc1Br	.	.	.	.	.	i	.	.	.	.
CN1C(=O)C(N=Nc2ccc([N+](=O)[O-])cc2)SC1=S (configuration not stated)	.	.	.	.	.	i	.	.	.	.
CC(OC(=O)c1ccccc1Nc1ccc(SC(F)F)cc1)C(N)=O (configuration not stated)	25*	-4	i	i	-1	i	i	i	-0.9	-10
SMILES	ANO1 block	IMP-1 inhibitor	CHT PAM	CHT inh	VIM-2 inh	TMEM16A act	TMEM16A reconf	TMEM16A Ca cntr	Parental YFP cnt	ClC-1 rat inh
CCc1ccccc1N(C)C(=O)CCc1nc(-c2ccc(C)cc2)no1	100*	-5	i	i	-10	i	i	i	-1.1	6
CCOC=C1C(=O)N(C(C)=O)c2cc(OC)c(OC)cc21	.	.	.	.	.	i	.	.	.	.
COc1ccc2sc(N3C(=O)CC(Cc4cccc(C)c4)C3=O)nc2c1 (configuration not stated)	i	-1	i	i	-1	i	.	.	.	.
COc1ccc2nc(SC(C)C(=O)NCC(=O)Nc3ccc(F)c(F)c3F)[nH]c2c1 (configuration not stated)	.	.	.	.	.	i	.	.	.	.
O=C(C1=C(O)/C(=C/c2ccc(O)cc2)CCC1)C(F)(F)F	25*	-5	i	i	-1	i	i	i	-0.93	-21
Cc1ccc2c(c1)c1c3n2CCN=C3CCC1	i	-1	i	i	1	i	.	.	.	.
O=C(Oc1ccccc1)c1ccccc1OS(=O)(=O)c1ccccc1	100*	-5	i	i	0	i	i	i	-1.4	-2
COCCN1CCN(C(=O)C2CCC(=O)N(CCc3cccc(F)c3)C2)CC1 (configuration not stated)	i	-5	i	i	-3	i	.	.	.	.
Nc1cc2c3c(cccc3c1)C(=O)N(CCN1CCCC1)C2=O	i	3	i	i	4	i	.	.	.	.
Cc1ccc(NC(=O)CSc2nnc(-c3ccccc3Br)o2)cc1C	i	-4	i	i	-3	i	.	.	.	.
CN1CCN(C(=O)CCN2C(=O)c3ccccc3C2=O)CC1	i	-3	i	i	-4	i	.	.	.	.
CC(C)c1nnc(SCC(=O)N2CCc3ccccc32)n1C	100*	-7	i	i	-5	i	i	i	-1	-3
